Source: PubChem (several laboratories)
SUMO HTRF inh: inhibitors of in vitro SUMOylation cascade, primary screen, biochemical, HTRF, uHTS | AID 2006, 2009 | 0.36% of 290,000 active | SUMO-conjugating enzyme UBC9 (Homo sapiens), P63279 | inhibition, % at 35 µM | HTRF SUMOylation assay, SAE1/SAE2 + UBC9; in the data active means inhibition above about 50%, passing the limit was not always enough
Target sequence (P63279 whole entry, looked up): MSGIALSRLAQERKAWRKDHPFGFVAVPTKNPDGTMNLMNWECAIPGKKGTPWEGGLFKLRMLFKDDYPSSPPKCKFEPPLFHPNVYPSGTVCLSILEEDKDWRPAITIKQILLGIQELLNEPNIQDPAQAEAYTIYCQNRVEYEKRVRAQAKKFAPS
VIM-2 inh: VIM-2 metallo-beta-lactamase inhibitors, primary screen, biochemical, epi-absorbance readout, Pseudomonas aeruginosa enzyme. purified VIM-2, nitrocefin hydrolysis, epi-absorbance fluorescence. inhibition, % at 5.6 µM. 0.89% of 290,000 active;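 active means inhibition above the mean of all tested compounds plus 3 SD, cutoff set per screening run, cut at about 7.5% in these data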;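 further: red hydrolysis product quenches plate fluorescence so inhibitors raise well fluorescence; 0% = enzyme with DMSO and 100% = DMSO without enzyme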
IMP-1 inh-1: IMP-1 metallo-beta-lactamase inhibitors, primary screen, biochemical, epi-absorbance readout, Pseudomonas aeruginosa enzyme | AID 1556, 2009 | inhibition, % at 5.6 µM | 0.45% of 290,000 active | metallo-beta-lactamase IMP-1 (Pseudomonas aeruginosa) | purified IMP-1, nitrocefin hydrolysis, epi-absorbance fluorescence;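 active means inhibition above the mean plus 3 SD of all compounds in the same screening run, cut at about 4.5% in these data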;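 further: 0% = IMP-1 with DMSO and 100% = DMSO wells lacking enzyme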
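assay system = purified recombinant IMP-1 metallo-beta-lactamase enzyme | schedule = 15 min preincubation plus 25 min reaction at 25 °C | signal = Epi-absorbance fluorescence, 480 nm excitation, 530 nm emission | read-out basis = percent inhibition from optical density relative to buffer-blank wells | controls = IMP-1 with DMSO as 0%, enzyme-free DMSO as 100%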
PHOSPHO1 block: PubChem AID 1565 | Phosphoethanolamine/phosphocholine phosphatase (Homo sapiens), Q8TCT1 | recombinant PHOSPHO1, absorbance phosphatase assay | inhibition, % at 13.3 µM | 1.1% of 290,000 active; in the data active means inhibition above about 60%
Target sequence (Q8TCT1 whole entry, looked up): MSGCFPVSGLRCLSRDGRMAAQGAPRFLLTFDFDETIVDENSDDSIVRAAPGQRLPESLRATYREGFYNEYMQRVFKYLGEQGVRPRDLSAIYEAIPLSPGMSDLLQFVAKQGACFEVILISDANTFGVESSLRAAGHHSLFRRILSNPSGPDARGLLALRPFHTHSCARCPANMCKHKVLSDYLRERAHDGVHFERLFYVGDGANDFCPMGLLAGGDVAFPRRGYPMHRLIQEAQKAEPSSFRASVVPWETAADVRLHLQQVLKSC
NS3 helicase inh: inhibitors of HCV NS3 helicase, primary screen, biochemical, Cy5 molecular beacon fluorescence; Hepatitis C virus NS3 helicase; NS3 helicase DNA unwinding; inhibition, % at 10.9 µM; 0.56% of 290,000 active;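 active means inhibition above the mean of all tested compounds plus 3 SD, set per campaign, cut at about 35% in these data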;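 further: 0% = DMSO wells and 100% = thioflavine S control wells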
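System: Hepatitis C virus NS3 helicase domain fragment enzyme | Reagent: Annealed dual-labelled DNA beacon duplex, ATP-started | Compound dosing: 10.9 µM single point, 0.8% DMSO | Incubation: 1 h reaction at 25 °C, ATP-initiated | Technique: Cy5 fluorescence | Evaluation: Percent inhibition from t60/t0 fluorescence ratio | Benchmarks: Low DMSO, high thioflavine S at 110 µM | Replication: Singlicate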
core dimer inh: inhibitors of HCV core protein dimerization, primary screen, biochemical, TR-FRET, high-throughput; TR-FRET GST/Flag-core106 dimerization, 1536-well; inhibition, % at 5 µM; 0.33% of 300,000 active;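 active means inhibition above the mean of all tested compounds plus 3 SD, set per screening campaign, cut at about 45% in these data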
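test system = GST/Flag-tagged HCV core106 proteins | probe or stimulus = Eu donor and XL665 acceptor anti-tag antibodies | times = compound-protein-antibody incubation 4 h at 22.5 °C | signal = TR-FRET, excitation 340 nm, emission 617 and 671 nm | measure = percent inhibition of core106 dimerization signal | controls = wells lacking GST-core106 and wells with excess unlabelled core106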
IMP-1 inh-2: IMP-1 metallo-beta-lactamase inhibitors, confirmation, selectivity assay for selective VIM-2 inhibitor project, biochemical, epi-absorbance readout, triplicate | 1,300 tested, under 10 active | purified IMP-1, nitrocefin hydrolysis, epi-absorbance fluorescence | inhibition, % at 5.6 µM | shares compounds with VIM-2 inh; call rule not given here;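 further: 0% = enzyme with vehicle and 100% = vehicle without enzyme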
VIM-2 FRET inh: VIM-2 inhibitors in FRET format, confirmation, artefact control for selective VIM-2 inhibitor project, biochemical, epi-absorbance artifact exclusion; shares compounds with VIM-2 inh; AID 1857, 2009; purified VIM-2, CCF2 FRET substrate hydrolysis; inhibition, % at 5.6 µM; 23% of 1,300 active;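 active means inhibition above the mean of all tested compounds plus 3 SD, cut at about 19% in these data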;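 further: 0% = VIM-2 plus DMSO and 100% = no enzyme wells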
TEM-1 inh: TEM-1 serine beta-lactamase inhibitors, counter-screen for VIM-2 inhibitor project, biochemical, epi-absorbance, HTS | inhibition, % at 5.6 µM | shares compounds with VIM-2 inh | AID 1866, 2009 | 3% of 1,300 active | Purified TEM-1, nitrocefin hydrolysis, epi-absorbance fluorescence;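 active means inhibition above that campaign's mean inhibition plus 3 SD, cut at about 0.46% in these data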;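 further: 0% = TEM-1 with DMSO and 100% = TEM-1 with 100 µM potassium clavulanate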
Target sequence (P62593 whole entry, looked up): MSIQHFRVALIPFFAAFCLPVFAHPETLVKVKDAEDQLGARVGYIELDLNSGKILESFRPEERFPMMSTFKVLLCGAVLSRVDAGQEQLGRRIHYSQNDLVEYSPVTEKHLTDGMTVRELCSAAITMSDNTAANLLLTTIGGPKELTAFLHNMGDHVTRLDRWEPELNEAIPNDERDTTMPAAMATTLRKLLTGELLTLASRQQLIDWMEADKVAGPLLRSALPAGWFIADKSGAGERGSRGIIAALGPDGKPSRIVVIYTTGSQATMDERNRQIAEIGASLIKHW
VIM-2 inh conf: VIM-2 metallo-beta-lactamase inhibitors, confirmation, biochemical, epi-absorbance, hits shared with IMP-1 screen; shares compounds with VIM-2 inh; purified VIM-2, nitrocefin hydrolysis; inhibition, % at 5.6 µM; 96% of 1,300 active;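 active means inhibition of the VIM-2 beta-lactamase enzyme above about 11% from the earlier first-round screen, limit read from the data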;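 further: 0% = VIM-2 with DMSO and 100% = buffer wells without enzyme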
* marks the source's active call; other numbers are inactive results; / = no result shown. An excerpt weighted towards active compounds, which were near 3.1% of everything screened.

SMILES	SUMO HTRF inh	VIM-2 inh	IMP-1 inh-1	PHOSPHO1 block	NS3 helicase inh	core dimer inh	IMP-1 inh-2	VIM-2 FRET inh	TEM-1 inh	VIM-2 inh conf
CNC(=O)c1c(NC(=O)c2ccco2)sc2c1CCCC2	20	2	-1	22	-2	1	/	/	/	/
c1cncc(-c2nc(-c3ccco3)cs2)c1	13	-2	0	-13	6	7	/	/	/	/
O=C(CCC(=O)N1CCOc2ccccc21)NCc1cccnc1	-1	-2	-2	7	0	1	/	/	/	/
COc1cccc(-c2coc3c(C)c4oc(=O)c(CCC(=O)O)c(C)c4cc23)c1	22	15*	-3	37	-14	12	-3	6	-10	22*
CC(=O)NCc1nnc2c3ccccc3c(-c3ccccc3)nn12	12	22*	-2	61*	-5	2	-3	-1	-4	33*
CNC(=S)N/N=C/c1ccc(C(C)C)cc1	/	-2	-1	/	-4	1	/	/	/	/
Cc1cccn2c(=O)c3cc(C(=O)NCCCN4CCCC4=O)n(C)c3nc12	10	17*	-1	7	-2	1	-2	-8	1.2*	26*
COCC(C)NC(=O)c1cccc([N+](=O)[O-])c1 (stereo unspecified)	-4	0	0	40	8	-16	/	/	/	/
Cc1c(OCC(=O)NC2CC(C)(C)NC(C)(C)C2)ccc2c3c(c(=O)oc12)CCC3	8	32*	-4	34	-2	-19	-1	1	-13	44*
COc1cccc(-c2nnc3sc(-c4ccccn4)nn23)c1	30	15*	-3	7	-7	7	-4	-2	-7	23*
C=CCn1c(=N)c(C(=O)NCCCOC)cc2c(=O)n3cccc(C)c3nc21	26	25*	0	-30	16	12	-4	-88	-8	29*
CCC(C)[C@H](NC(=O)N1CC(=O)Nc2ccccc21)C(=O)N[C@H](Cc1c[nH]c2ccccc12)C(=O)O (stereo partly specified)	4	5	-3	-2	1	-3	/	/	/	/
COc1ccc(N2CCc3c(C)nc4c(OC)cc(OC)cc4c32)cc1	17	15*	-2	55	-21	-3	-5	-23	-6	22*
CCN(CCN(C)C)C(=O)c1ccc2c(c1NCCO)C(=O)c1ccccc1C2=O	-11	14*	-1	-5	-3	-19	-3	2	-9	23*
O=C(NCC(=O)N1CCN(S(=O)(=O)c2ccccc2F)CC1)c1ccc(Br)o1	1	-2	-4	9	-2	2	/	/	/	/
CCOC(=O)CN(C)C(=O)CCc1nnc(-c2ccc(-c3ccccc3)cc2)o1	4	-3	-2	-28	3	4	/	/	/	/
Cc1c(C)c2ccc(OCC(=O)NCCCn3ccnc3)c(C)c2oc1=O	26	42*	1	12	30	-15	-4	-4	-12	49*
Cc1cccn2c(=O)c3cc(C(=O)NCCc4ccccc4)c(=N)n(CCCn4ccnc4)c3nc12	-2	14*	-1	4	-11	5	-2	-39	-6	51*
CN1CCN(C(=O)CCn2c(=O)c3cccn3c3cccnc32)CC1	2	14*	-1	28	5	-5	-4	-2	-6	26*
Oc1ccc(C2=Nn3c(nnc3-c3ccco3)SC2)cc1O	3	16*	-2	31	-1	-7	-4	-3	-9	28*
Cc1cccn2c(=O)c3cc(C(=O)NCc4ccco4)c(=N)n(C4CCCCC4)c3nc12	24	6	-1	46	-7	20	/	/	/	/
CC1CCCCN1C(=O)COC(=O)c1ccc(=O)n(Cc2ccccc2)n1 (stereo unspecified)	/	/	/	/	/	-1	/	/	/	/
CCc1nnc(NC(=O)CSc2nnc3nc(C)cc(C)n23)s1	15	-1	-2	10	7	3	/	/	/	/
COc1cc(OC)c(/C=N/NC(=O)Cn2nc([N+](=O)[O-])cc2C)c(OC)c1	13	-3	-3	37	0	3	/	/	/	/
CC(C)[C@H](NC(=O)N1CC(=O)Nc2ccccc21)C(=O)N[C@H](Cc1c[nH]c2ccccc12)C(=O)O	-3	13*	1	18	-2	1	-1	22*	-1	12*
SMILES	SUMO HTRF inh	VIM-2 inh	IMP-1 inh-1	PHOSPHO1 block	NS3 helicase inh	core dimer inh	IMP-1 inh-2	VIM-2 FRET inh	TEM-1 inh	VIM-2 inh conf
Cc1noc(C)c1COc1ccc(C(=O)N2CCCC(C(F)(F)F)C2)cc1 (stereo unspecified)	18	-3	-2	41	-1	0	/	/	/	/
N#Cc1nc(-c2ccco2)oc1NCCCn1ccnc1	16	26*	-4	-3	8	-3	-3	-6	-6	44*
CCOC(CNC(=O)c1cc2c(=O)n(CC)c3ccccc3c2s1)OCC	12	6	-1	29	-4	11	/	/	/	/
CCCN1CCN(C(=O)C(C)n2nc(C)c3sc4ccccc4c3c2=O)CC1 (stereo unspecified)	11	29*	-3	20	6	-5	-2	-4	-5	36*
Cc1cccc(-n2c(C)n[nH]c2=S)c1C	-13	12*	-3	-17	0	-5	-4	40*	-6	24*
CC1(C)Cc2c(c(-c3ccccc3)[nH]c(=O)c2C#N)CS1	8	-1	-2	-12	-5	7	/	/	/	/
O=C(COCc1cc(-c2ccc3c(c2)OCO3)on1)N1CCN(c2ccccc2)CC1	9	-4	-1	28	-6	3	/	/	/	/
